Bioassay records deposited in PubChem by several laboratories.
The list is not random: actives were taken first. Their share in the collection is about 2.7%.
Hep lipid drop: modulators of hepatic lipid droplet formation | inhibition, % at 6.5 µM | hit rate 0.4% among 240,000 | AID 1656 | AML12 mouse hepatocytes, oleate lipid droplets, BODIPY imaging;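 active means lipid droplet intensity inhibited by at least 50%, with more than 500 cells counted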
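Assay system: AML12 hepatocytes (mouse); Probe or stimulus: oleic acid at 100 µM to induce lipid droplet formation; Dosing: compound at 6.5 µM only; Schedule: compound with oleate, overnight; Detection: fluorescence imaging, 20x objective, two fields per well; Measure: % inhibition of lipid droplet signal.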
MC4R ag barr: agonists of human melanocortin 4 receptor (MC4R) beta-arrestin. P32245. U2OS MC4R beta-arrestin complementation, luminescence; percent of melanotan II response, DMSO zero. activation, % at 8.9 µM. hit rate 0.98% among 360,000;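 active means activation above a per-plate cutoff, the mean activation of sample wells on that plate plus 3 SD, cut at about 8% in these data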
MC4R antag cAMP: blocks human MC4R cAMP signaling; AID 540295; P32245; inhibition, % at 6.5 µM; hit rate 0.48% among 360,000; MC4R-expressing cells, MTII-stimulated cAMP, LANCE TR-FRET;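 active means inhibition above its plate's cutoff, the mean of tested wells on that plate plus 3 SD, cut at about 29% in these data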;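 further: 0% = Melanotan II alone and 100% = Melanotan II plus saturating MCL0020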
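Assay system: U2OS cells stably expressing human melanocortin 4 receptor (MC4R) / Dosing: 6.5 µM / Timing: compound 30 min, challenge 1 h, detection 1 h / Measured by: Eu-cAMP/anti-cAMP TR-FRET, emission 671 nm / Replicates: singlicate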
PREPL inhibitor: human PREPL enzyme inhibition | AID 2751 | inhibition, % at 5.96 µM | hit rate 0.68% among 320,000 | recombinant PREPL, fluorescence polarization activity-based probe; in the data active means inhibition above about 43%;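 further: 0% = enzyme with DMSO and 100% = wells lacking enzyme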
Target sequence (Q4J6C6 whole entry, looked up): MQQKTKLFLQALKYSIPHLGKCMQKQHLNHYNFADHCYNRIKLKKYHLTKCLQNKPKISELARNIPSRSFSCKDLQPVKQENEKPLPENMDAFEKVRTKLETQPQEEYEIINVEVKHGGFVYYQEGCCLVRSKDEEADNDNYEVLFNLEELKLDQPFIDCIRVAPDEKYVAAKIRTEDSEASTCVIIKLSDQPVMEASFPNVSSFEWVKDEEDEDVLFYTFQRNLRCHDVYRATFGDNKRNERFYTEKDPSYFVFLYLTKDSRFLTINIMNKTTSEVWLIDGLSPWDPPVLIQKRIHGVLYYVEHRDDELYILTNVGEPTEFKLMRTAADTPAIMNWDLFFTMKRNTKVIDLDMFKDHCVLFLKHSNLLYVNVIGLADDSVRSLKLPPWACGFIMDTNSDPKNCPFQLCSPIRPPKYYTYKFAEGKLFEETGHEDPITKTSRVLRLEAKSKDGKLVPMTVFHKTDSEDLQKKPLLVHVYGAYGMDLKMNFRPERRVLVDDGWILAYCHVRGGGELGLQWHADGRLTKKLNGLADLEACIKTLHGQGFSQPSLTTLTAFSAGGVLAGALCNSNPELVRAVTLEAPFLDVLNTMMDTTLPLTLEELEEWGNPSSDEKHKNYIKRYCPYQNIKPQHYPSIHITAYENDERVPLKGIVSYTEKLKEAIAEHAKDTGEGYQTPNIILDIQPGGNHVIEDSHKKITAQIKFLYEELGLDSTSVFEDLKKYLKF
NTR1 agonist: agonists of human neurotensin receptor NTR1; P30989; NTR1-U2OS beta-arrestin-GFP spot imaging, agonist mode; activation, % at 20 µM; hit rate 0.17% among 330,000;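 active means activation at or above 40% of the spot to cytoplasm intensity ratio, with at least 20 cells analyzed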;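 further: 0% = DMSO without peptide and 100% = 100 nM NTR1 peptide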
HTR2A ag: activates the mouse 5-HT2A serotonin receptor; AID 624169; CHO-K1 mHTR2A beta-arrestin complementation, luminescence; percent of 30 µM serotonin response; activation, % at 7.6 µM; hit rate 0.66% among 360,000;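 active means activation above a run cutoff, the mean activation of all tested compounds plus 3 SD, cut at about 14% in these data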;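 further: 0% = plate median of compound wells and 100% = 30 µM serotonin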
Lipid drop inh: confirmation of inhibitors of hepatic lipid droplet formation; shares compounds with Hep lipid drop; AML12 mouse hepatocytes, BODIPY lipid droplet imaging; droplets induced with 100 µM oleic acid; inhibition, % at 5.2 µM; hit rate 65% among 870; AID 463183;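 active means inhibition of lipid droplet metric at least 50%, with more than 300 cells in each of four replicates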;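 further: plate controls were DMSO with oleic acid for no effect and 5 µM Triacsin-C for full effect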
AML12 cytotox: toxic to AML12 mouse hepatocytes in counter-screen; z-score at 5 µM; AID 463200; hit rate 3% among 870; shares compounds with Hep lipid drop; DAPI nuclear morphology cytotoxicity imaging; stronger effect = higher value; cells fed 100 µM oleate overnight; in the data active means z-score above about 6.3;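 further: compound exposure lasted overnight at 37 °C before fixation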
AML12 tox ATP: AML12 hepatocyte cytotoxicity, confirmed | shares compounds with Hep lipid drop | AML12 mouse hepatocyte viability, ATP luminescence; cells loaded with 100 µM oleic acid | cytotoxicity, % at 50 µM | 530 tested, under 10 active;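 active means cytotoxicity above 50% in each of four replicates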;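 further: compound exposure lasted overnight at 37 °C before the ATP read; 0% = DMSO-treated cells and 100% = wells with no cells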
Starred values were filed as active, the others as inactive; x = no result shown.

SMILES | Hep lipid drop | MC4R ag barr | MC4R antag cAMP | PREPL inhibitor | NTR1 agonist | HTR2A ag | Lipid drop inh | AML12 cytotox | AML12 tox ATP
COc1ccc(-c2csc(NC(=O)c3ccc(OCC(=O)N4CCOCC4)c(OC)c3)n2)cc1OC | 71* | 1 | 14 | 7 | 26 | 5 | 96* | 0.43 | 25
COc1ccc(S(=O)(=O)NN(C)C(=O)c2nn(-c3ccccc3)ccc2=O)cc1 | 14 | 0 | 0 | -2 | -1 | 2 | x | x | x
Cc1ccc(CNC(=O)c2ccc(N3CCC4(CC3)CC(c3ccccc3)=NO4)c(N)c2)cc1 | 52* | 0 | 8 | 10 | 11 | -6 | 89* | -0.92 | 20
Clc1cccc(Cl)c1CN1CCN(c2ncccn2)CC1 | -2 | 4 | 7 | x | 3 | 11 | x | x | x
CNS(=O)(=O)c1cccc(C(=O)OC2CCOC2=O)c1 (configuration not stated) | 2 | -2 | -4 | 13 | -2 | -3 | x | x | x
Cc1cc(S(=O)(=O)N2CCCCC2)ccc1OCC(=O)N1CCOCC1 | -17 | 1 | -9 | 8 | -1 | 2 | x | x | x
Clc1ccccc1CN(Cc1ccco1)Cc1nnnn1C1CCCC1 | 68* | 1 | 1 | 4 | 3 | -5 | 1 | -0.68 | x
Cc1ccc2c(CSc3nc4ccccc4c(=O)n3CCCO)cc(=O)oc2c1 | x | -2 | -12 | x | x | -7 | x | x | x
CCC(C)c1ccc(C(CC)NC(=O)C2CCCO2)cc1 (configuration not stated) | -11 | 0 | 6 | -15 | 1 | 6 | x | x | x
COC(=O)c1ccc(NS(=O)(=O)c2ccc3c(c2)n(C)c(=O)n3C)cc1 | 53* | 0 | 11 | -2 | 1 | 5 | 16 | 0.16 | x
CC1(C)OC(c2ccccc2)=C/C(=C/C=C2C(=O)c3ccccc3C2=O)O1 | 73* | -2 | 11 | -11 | -2 | 0 | 27 | 0.25 | x
COc1cccc(/C=N/NC(=O)CNC(=O)COc2ccccc2)c1O | 32 | -2 | 10 | 6 | 30 | -2 | x | x | x
CC(=O)c1c(C)[nH]c(C(=O)OCCCCN2C(=O)c3ccccc3C2=O)c1C | x | 0 | 1 | -6 | 1 | -1 | x | x | x
O=C(NCC1CC1)C1Cc2c(-c3ccc4c(c3)OCO4)ccnc2O1 (configuration not stated) | x | 0 | -3 | x | x | -3 | x | x | x
COc1ccc(NC(=O)CSc2nc3ccccc3nc2N2CCCCC2)cc1 | 73* | 2 | 8 | 1 | 2 | 2 | 108* | -0.72 | 1
CCCCCCCCn1c(N2CCN(c3cccc(Cl)c3)CC2)nc2c1c(=O)[nH]c(=O)n2C | 83* | 0 | 3 | 13 | 18 | -1 | 98* | -1.1 | 16
O=C(COC(=O)Cc1ccc(S(=O)(=O)N2CCOCC2)s1)Nc1ccccc1 | x | -1 | 17 | 4 | -2 | -7 | x | x | x
O=[N+]([O-])c1ccccc1/C=C/C=N/Nc1ccc(S(=O)(=O)Nc2ccc(Cl)cc2)cc1[N+](=O)[O-] | 60* | -5 | 3 | 17 | 3 | 3 | 69 | -0.46 | 10
O=C1CSC(c2cn(-c3ccccc3)nc2-c2ccccc2)N1Cc1ccco1 (configuration not stated) | 61* | -1 | 8 | 19 | 8 | -3 | 87* | -1.1 | -21
CCCCc1ccc(NC(=O)CSc2nc3ncccc3[nH]2)cc1 | 52* | 3 | -4 | -10 | 2 | 0 | 92* | -0.43 | 30
CN(C)CCCN(C(=O)c1ccc2ccccc2c1)c1nc2cc3c(cc2s1)OCO3 | 55* | -2 | -4 | -9 | 15 | -9 | -2 | -0.11 | x
CC1CCN(C(=O)c2ccc3c(c2NCCO)C(=O)c2ccccc2C3=O)CC1 | 68* | -5 | -12 | 22 | 24 | -6 | 109* | -0.38 | 37
CCOc1ccc(CCNC(=O)CCOc2cc(C)ccc2C)cc1OCC | 98* | 0 | 7 | 1 | 0 | 1 | 111* | -0.47 | 15
CCOc1ccc(CCNC(=O)CS(=O)Cc2nc(-c3ccccc3C)oc2C)cc1OCC (configuration not stated) | 61* | -2 | 3 | 24 | 0 | 5 | 89* | -0.19 | 13
CCCc1cc(=O)[nH]c(SCC(=O)N2CCc3ccccc3C2)n1 | x | -1 | 6 | 15 | 0 | 0 | x | x | x
SMILES | Hep lipid drop | MC4R ag barr | MC4R antag cAMP | PREPL inhibitor | NTR1 agonist | HTR2A ag | Lipid drop inh | AML12 cytotox | AML12 tox ATP
O=C(CSc1n[nH]c(Cc2ccccc2)n1)Nc1ccccc1Br | 24 | 2 | 10 | 1 | -1 | -1 | x | x | x
CCc1ccccc1NC(=O)CN1CCN(CC(=O)Nc2cc(C)ccc2OC)CC1 | -2 | 0 | -1 | 6 | 0 | 5 | x | x | x
Cc1ccc(-n2nc3c(=O)n(CC(=O)NC4CCCCC4)nc(C)c3c2C)cc1 | 57* | -4 | 0 | 17 | 1 | 3 | 88* | -0.23 | 17
Clc1ccc(-c2nnc3n2CCCCC3)cc1 | 1 | -2 | 6 | 6 | 2 | -5 | x | x | x
CCOc1ccccc1NC(=O)CCCNC(=O)c1ccc(Cl)cc1 | 73* | 1 | 21 | 8 | 1 | -7 | 78* | 0.086 | 9
Cc1ccc(CNC(=O)c2ccc(N3CCC4(CC3)CC(c3ccccc3)=NO4)c(NC(=O)c3ccc(Br)cc3)c2)cc1 | 73* | -1 | 4 | 0 | -6 | -4 | 104* | 0.66 | -1
CCCCOC(=O)c1ccc(NC(C)=O)cc1 | x | 2 | 1 | -3 | 0 | -3 | x | x | x
O=[N+]([O-])c1cc2c(c(CSc3nnc(Nc4ccccc4)s3)c1)OCOC2 | 64* | 0 | 3 | -6 | 11 | -3 | 93* | -1.6 | 9
CCOC(=O)C1(N(CC)CC)Sc2cc(C)ccc2NC1=O (configuration not stated) | x | 1 | 12 | 4 | 0 | 1 | x | x | x
Cn1c(=S)n(CCC(=O)O)c2ccccc21 | 5 | -2 | -2 | 1 | 0 | -3 | x | x | x
OCC1OC(n2cnc3c(/C=C(\O)c4ccccc4)ncnc32)C(O)C1O (configuration not stated) | x | -1 | -1 | x | x | -1 | x | x | x
O=C(Nc1ccc([N+](=O)[O-])cn1)c1cc(-c2cccc(Cl)c2)nc2ccccc12 | 68* | 1 | 8 | 7 | 2 | 1 | 38 | 0.22 | x
CC(=O)Nc1cc(-c2ccc(C(=O)N3CCOCC3)cc2)cn2c(-c3ccc(C(C)=O)cc3)cnc12 | x | 3 | 8 | x | x | 7 | x | x | x
COc1cccc(CNc2nc3cc(-c4cnn(Cc5ccccc5)c4)sc3c(=O)n2C)c1 | x | -2 | -12 | x | x | -2 | x | x | x
